Data from ChEMBL document CHEMBL5096220, “Selective Inhibition of the Periodontal Pathogen Porphyromonas gingivalis by Third-Generation Zafirlukast Derivatives” (J Med Chem, 2022).
Calls of active or inactive are those of the source. The rule behind the calls is not given here.

What was measured:
Porphyromonas gingivalis [1] = assay: Antibiofilm activity against Porphyromonas gingivalis ATCC 33277 assessed as inhibition of biofilm at 100 uM measured after 48 hrs by safranin staining relative to control; type: functional; set-up: scale not given: the % may be the effect or the level left
Outline: (§1)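 Biofilm formation: P. gingivalis ATCC 33277 (10^8 cells/well) was grown in supplemented BHI under anaerobic conditions with gentle shaking, exposed to 10, 25, 50 or 100 μM for 48 h. Biomass was stained with 0.1% safranin and A492 measured. Biofilm growth % = 100×OD treated/OD DMSO control. Positive controls: tetracycline 2.81 μM.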

Porphyromonas gingivalis [2] = assay: Antibacterial activity against Porphyromonas gingivalis ATCC 33277 assessed as growth inhibition at 25 uM measured after 24 hrs by WST-1 assay relative to control; type: functional; set-up: scale not given: the % may be the effect or the level left
Outline: (§2)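 Log-phase P. gingivalis ATCC 33277 was grown anaerobically in hemin/menadione-supplemented BHI, 10^8 cells/well, and treated for 24 h (DMSO vehicle). […] Derivatives: six independent replicates; controls: 42 replicates.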

HEK293 = assay: Cytotoxicity against HEK293 cells assessed as cell survival rate upto 31.3 microg/ml measured after 24 hrs by resazurin dye based analysis; type: functional; settings: Homo sapiens, dose <= 31.3 µg/ml
Outline: (§3)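 HEK-293 and HepG2 cells were maintained in DMEM with 10% FBS and 1% Pen/Strep at 37 °C, 5% CO2. Compounds were tested over 0–62.6 μg/mL. Survival values above 100% were normalized to 100%.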

[3] = Hemolytic activity in mouse RBC at 100 uM incubated for 1 hr; type: toxicity, cell-based, Erythrocyte; settings: mouse red blood cells (erythrocytes), read-out: Activity
Outline: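 Murine red blood cells were incubated 1 h at 37 °C with compounds at 3.13–100 μM. PBS served as the negative control and Triton X-100 (1% v/v) as the 100% hemolysis reference.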

Porphyromonas gingivalis [4] = assay: Antibacterial activity against Porphyromonas gingivalis ATCC 33277 assessed as growth inhibition at 50 uM measured after 24 hrs by WST-1 assay relative to control; type: functional; set-up: scale not given: the % may be the effect or the level left; outline: as §2
Porphyromonas gingivalis [5] = assay: Antibiofilm activity against Porphyromonas gingivalis ATCC 33277 assessed as inhibition of biofilm at 25 uM measured after 48 hrs by safranin staining relative to control; type: functional; set-up: scale not given: the % may be the effect or the level left; outline: as §1
Porphyromonas gingivalis [6] = assay: Bactericidal activity against Porphyromonas gingivalis ATCC 33277 assessed as reduction in colony formation at 100 uM measured 24 hrs […] relative to control; type: functional; set-up: scale not given: the % may be the effect or the level left; settings: in the assay text read “CFU assay” for “safranin staining”
Outline: (§4)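 P. gingivalis ATCC 33277 (10^8/well) was grown anaerobically in supplemented BHI and treated 24 h at 1, 10 or 100 μM in DMSO. Cultures were diluted 1:400 and plated on blood agar; colonies were counted after 5 days anaerobic incubation. % inhibition was based on CFUs/mL vs medium-only cultures, three independent replicates. Controls: tetracycline 2.81 μM, DMSO.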

HepG2 = assay: Cytotoxicity against human HepG2 cells assessed as cell survival rate at upto 31.3 to 62.6 microg/ml measured after 24 hrs by resazurin dye based analysis relative to control; type: functional; settings: dose 31.3-62.6 µg/ml, at 31.3 to 62.6 µg/mL; outline: as §3
Porphyromonas gingivalis [7] = assay: Bactericidal activity against Porphyromonas gingivalis ATCC 33277 assessed as reduction in colony formation at 10 uM measured 24 hrs by safranin staining relative to control; type: functional; set-up: scale not given: the % may be the effect or the level left; settings: in the assay text read “CFU assay” for “safranin staining”; outline: as §4
Porphyromonas gingivalis [8] = assay: Antibacterial activity against Porphyromonas gingivalis ATCC 33277 assessed as growth inhibition at 100 uM measured after 30 mins by WST-1 assay relative to control; type: functional; set-up: scale not given: the % may be the effect or the level left
Outline: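 P. gingivalis ATCC 33277 (10^8 cells/well) was grown to log phase in supplemented BHI under anaerobic conditions and incubated 24 h with treatments. WST-1 A405 was read 30 min after reagent addition. Growth inhibition was calculated relative to medium-only cultures, six independent replicates per condition.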

Streptococcus sanguinis = assay: Antibacterial activity against Streptococcus sanguinis ATCC 10556 assessed as growth inhibition at 100 uM measured after 24 hrs by WST-1 assay relative to control; type: functional; set-up: scale not given: the % may be the effect or the level left
Outline: (§5)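 A. naeslundii ATCC 49340 (anaerobic) and S. sanguinis ATCC 10556 (aerobic) were grown in BHI with 5 μg/mL hemin and 1 μg/mL menadione to log phase, 10^8 cells/well. They were exposed to 1, 10 or 100 μM for 24 h, then WST-1 was added. […] Controls: DMSO, penicillin/streptomycin 1X.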

Actinomyces naeslundii = assay: Antibacterial activity against Actinomyces naeslundii ATCC 49340 assessed as growth inhibition at 100 uM measured after 24 hrs by WST-1 assay relative to control; type: functional; set-up: scale not given: the % may be the effect or the level left; outline: as §5
Fusobacterium nucleatum = assay: Antibacterial activity against Fusobacterium nucleatum ATCC 25586 assessed as growth inhibition at 100 uM measured after 24 hrs by WST-1 assay relative to control; type: functional; set-up: scale not given: the % may be the effect or the level left
Outline: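 F. nucleatum ATCC 25586 was grown anaerobically in hemin/menadione-supplemented BHI to log phase, 10^8 cells/well. Treatment was 1, 10 or 100 μM for 24 h. WST-1 absorbance at 405 nm was read 30 min after reagent addition. % inhibition was calculated vs medium-only cultures, six independent replicates. Controls: DMSO, tetracycline 2.81 μM.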

[9] = Cytotoxicity against human OKF6 cells assessed as reduction in cell viability at 100 uM by Annexin V-FITC/PI staining based flow cytometric analysis relative to control; type: toxicity; settings: okf6, 100 µM
Outline: (§6)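 OKF6 keratinocytes were exposed 24 h to 10 or 100 μM. Apoptosis/necrosis was assessed by FITC-Annexin V staining and flow cytometry, ≥10,000 events per condition, in duplicate across two independent experiments. Controls: medium, 1% DMSO, staurosporine 8 μM.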

Porphyromonas gingivalis [10] = assay: Antibiofilm activity against Porphyromonas gingivalis ATCC 33277 assessed as inhibition of biofilm at 10 uM measured after 48 hrs by safranin staining relative to control; type: functional; set-up: scale not given: the % may be the effect or the level left; outline: as §1
[11] = Cytotoxicity against human OKF6 cells assessed as reduction in cell viability at 10 uM by Annexin V-FITC/PI staining based flow cytometric analysis relative to control; type: toxicity; settings: okf6, 10 µM; outline: as §6
[12] = Cytotoxicity against human OKF6 cells assessed as morphological change at 100 uM […]; type: toxicity, cell-based; settings: okf6, 100 µM
Outline: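 OKF6 oral keratinocytes were treated 24 h at 10 or 100 μM. Cell morphology and density were examined by microscopy across the entire well. Controls: medium, 1% DMSO, staurosporine 8 μM.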

Porphyromonas gingivalis [13] = assay: Antibacterial activity against Porphyromonas gingivalis assessed as reduction of CFU at 10 uM incubated for 5 days measured by […]; type: functional, organism-based; settings: time 5.0 day; outline: as §4
Porphyromonas gingivalis [14] = assay: Antibiofilm activity against Porphyromonas gingivalis ATCC 33277 assessed as inhibition of biofilm at 50 uM measured after 48 hrs by safranin staining relative to control; type: functional; set-up: scale not given: the % may be the effect or the level left; outline: as §1
Porphyromonas gingivalis [15] = assay: Antibacterial activity against Porphyromonas gingivalis ATCC 33277 assessed as growth inhibition at 10 uM measured after 24 hrs by WST-1 assay relative to control; type: functional; set-up: scale not given: the % may be the effect or the level left; outline: as §2
Porphyromonas gingivalis [16] = assay: Antibacterial activity against Porphyromonas gingivalis ATCC 33277 assessed as growth inhibition at 1 uM measured after 24 hrs by WST-1 assay relative to control; type: functional; set-up: scale not given: the % may be the effect or the level left; outline: as §2
Erythrocyte = assay: Hemolytic activity in mouse RBC upto 100 uM incubated for 1 hr; type: toxicity, cell-based
Outline: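 Murine red blood cells incubated with compound at 3.13 to 100 μM for 1 h at 37 °C. PBS only was the negative control; Triton X-100 (1% v/v) set 100% hemolysis.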

Porphyromonas gingivalis [17] = assay: Antibacterial activity against Porphyromonas gingivalis at 100 uM incubated for 5 days measured by […] relative to control; type: functional; settings: dose 10 µM; time 5 day; in the assay text read “10 uM” for “100 uM”; outline: as §4
Porphyromonas gingivalis [18] = assay: Antibacterial activity against Porphyromonas gingivalis ATCC 33277 assessed as growth inhibition at 1 to 100 uM measured after 24 hrs by WST-1 assay relative to control; type: functional; set-up: scale not given: the % may be the effect or the level left; settings: dose 1-100 µM; outline: as §2
[19] = Hemolytic activity in mouse RBC at 27 microg/ml incubated for 1 hr; type: toxicity, cell-based, Erythrocyte; settings: mouse red blood cells (erythrocytes), at 27 µg/mL, read-out: Activity
Porphyromonas gingivalis [20] = assay: Antibiofilm activity against Porphyromonas gingivalis ATCC 33277 assessed as inhibition of biofilm at 10 to 100 uM measured after 48 hrs by safranin staining relative to control; type: functional; set-up: scale not given: the % may be the effect or the level left; settings: dose 10-100 µM; outline: as §1

SMILES: COc1cc(C(=O)NS(=O)(=O)c2ccccc2C)ccc1Cc1cn(C)c2ccc(NC(=O)OC3CCCC3)cc12 [ZAFIRLUKAST]
- Activity (Porphyromonas gingivalis [1]): 58%
- Activity (Porphyromonas gingivalis [2]): 74%
- Activity (HEK293): Not toxic
- hemolysis at 1 h, 100 µM [3]: 72%
- Activity (Porphyromonas gingivalis [4]): 88%

SMILES: COc1ccc(Cc2cn(C)c3ccc([N+](=O)[O-])cc23)cc1C(=O)NS(=O)(=O)c1ccccc1F
- Activity (Porphyromonas gingivalis [5]): 52%
- Activity (Porphyromonas gingivalis [6]): 100%
- Activity (HepG2): >76%
- Activity (Porphyromonas gingivalis [7]): 96%
- Activity (Porphyromonas gingivalis [8]): 61%

SMILES: COc1ccc(Cc2cn(C)c3ccc([N+](=O)[O-])cc23)cc1C(=O)NS(=O)(=O)c1c(F)cccc1F
- Activity (Porphyromonas gingivalis [6]): 100%
- Activity (Streptococcus sanguinis): 40%
- Activity (Actinomyces naeslundii): 40%
- Activity (Fusobacterium nucleatum): 76%
- Activity (Porphyromonas gingivalis [8]): 61%

SMILES: COc1ccc(Cc2cn(C)c3ccc([N+](=O)[O-])cc23)cc1C(=O)NS(=O)(=O)c1ccccc1Cl
- Activity (Porphyromonas gingivalis [5]): 55%
- Activity (Porphyromonas gingivalis [6]): 100%
- Activity [9]: 5%
- Activity (HepG2): >76%
- Activity (Porphyromonas gingivalis [10]): 53%
- Activity (Porphyromonas gingivalis [7]): Active
- Activity [11]: 9%
- Activity [12]: Toxic
- Activity (Porphyromonas gingivalis [13]): Active
- Activity (Porphyromonas gingivalis [8]): 61%
- Activity (Porphyromonas gingivalis [14]): 58%

SMILES: CCn1cc(Cc2ccc(OC)c(C(=O)NS(=O)(=O)c3ccc([N+](=O)[O-])cc3)c2)c2cc([N+](=O)[O-])ccc21
- Activity (Porphyromonas gingivalis [15]): 77%
- Activity (Porphyromonas gingivalis [6]): 100%
- Activity (Porphyromonas gingivalis [16]): 6%
- Activity (Porphyromonas gingivalis [7]): 19%

SMILES: CCCCn1cc(Cc2ccc(OC)c(C(=O)NS(=O)(=O)c3ccccc3F)c2)c2cc([N+](=O)[O-])ccc21
- Activity (Erythrocyte): <= 25%

SMILES: CCCCn1cc(Cc2ccc(OC)c(C(=O)NS(=O)(=O)c3ccc([N+](=O)[O-])cc3)c2)c2cc([N+](=O)[O-])ccc21
- Activity (Porphyromonas gingivalis [15]): 77%
- Activity (Porphyromonas gingivalis [6]): 100%
- Activity (Porphyromonas gingivalis [1]): 57%
- Activity [9]: 23%
- Activity (Porphyromonas gingivalis [17]): 71%
- Activity (Porphyromonas gingivalis [18]): 69%
- Activity [11]: 63%
- Activity (Erythrocyte): <= 15%
- Activity (Porphyromonas gingivalis [14]): 63%

SMILES: CCCn1cc(Cc2ccc(OC)c(C(=O)NS(=O)(=O)c3ccccc3F)c2)c2cc([N+](=O)[O-])ccc21
- Activity (Erythrocyte): <= 25%

SMILES: CN(C)[C@@H]1C(O)=C(C(N)=O)C(=O)[C@@]2(O)C(O)=C3C(=O)c4c(O)cccc4[C@@](C)(O)[C@H]3C[C@@H]12 [TETRACYCLINE]
- Activity (Porphyromonas gingivalis [1]): 57%

SMILES: C[C@@H]1[C@H](O)[C@@H](C)/C=C/C=C/C=C/C=C/C=C/C=C/C=C/[C@H](O[C@@H]2O[C@H](C)[C@@H](O)[C@H](N)[C@@H]2O)C[C@@H]2O[C@](O)(C[C@@H](O)C[C@@H](O)[C@H](O)CC[C@@H](O)C[C@@H](O)CC(=O)O[C@H]1C)C[C@H](O)[C@H]2C(=O)O [AMPHOTERICIN B]
- hemolysis at 1 h, 27 microg/ml [19]: 0%

SMILES: COc1ccc(Cc2cn(CC(C)C)c3ccc([N+](=O)[O-])cc23)cc1C(=O)NS(=O)(=O)c1ccc([N+](=O)[O-])cc1
- Activity (Porphyromonas gingivalis [6]): 100%
- Activity (Porphyromonas gingivalis [8]): 73%

SMILES: CCCn1cc(Cc2ccc(OC)c(C(=O)NS(=O)(=O)c3ccc([N+](=O)[O-])cc3)c2)c2cc([N+](=O)[O-])ccc21
- Activity (Porphyromonas gingivalis [15]): 77%
- Activity (Porphyromonas gingivalis [6]): 100%
- Activity (Porphyromonas gingivalis [18]): 60%
- Activity (Erythrocyte): <= 15%

SMILES: COc1ccc(Cc2cn(C)c3ccc([N+](=O)[O-])cc23)cc1C(=O)NS(=O)(=O)c1ccccc1Br
- Activity (Porphyromonas gingivalis [6]): 100%
- Activity (HepG2): >76%
- Activity (Porphyromonas gingivalis [7]): Active
- Activity [12]: Toxic
- Activity (Porphyromonas gingivalis [13]): Active
- Activity (Porphyromonas gingivalis [8]): 61%

SMILES: COc1ccc(Cc2cn(C)c3ccc([N+](=O)[O-])cc23)cc1C(=O)NS(=O)(=O)c1ccc([N+](=O)[O-])cc1
- Activity (Porphyromonas gingivalis [15]): 63%
- Activity (Porphyromonas gingivalis [6]): 100%
- Activity (Porphyromonas gingivalis [16]): 0%
- Activity (Porphyromonas gingivalis [7]): Active
- Activity (Porphyromonas gingivalis [20]): 86%
